Measured values as given in ChEMBL document CHEMBL3758117, “Discovery of indeno[1,2-b]quinoxaline derivatives as potential anticancer agents” (Eur J Med Chem, 2016).
Active and inactive are the calls of the source. The calls are words filed in the database; no cut-off is given here.

Test system: Escherichia coli
Assay: Binding affinity to Escherichia coli negative supercoiled pBR322 DNA at 10 uM after 12 hrs by ethidium bromide staining based agarose gel electrophoresis
Settings: not given
Procedure, shortened: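 Negatively supercoiled pBR322 (400 ng) in TE buffer pH 8.0 was incubated with compound at 10 μM for 12 h at room temperature. Loading buffer with sarkosyl was added. Samples were run on 1% agarose at 6 V/cm for 2.5 h in TAE pH 8.5, stained with ethidium bromide and photographed under UV.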

| Structure (SMILES) | Activity |
| --- | --- |
| O=C1c2ccccc2-c2nc3c(CN4CCC(N5CCCCC5)CC4)cccc3nc21 | inactive |
| O=C1c2ccccc2-c2nc3c(C(=O)O)cccc3nc21 | inactive |
| O/N=C1\c2ccccc2-c2nc3ccccc3nc21 | inactive |
| O=C1c2ccccc2-c2nc3c(C(=O)NCCN4CCOCC4)cccc3nc21 | inactive |
| CN(C)Cc1cccc2nc3c(nc12)-c1ccccc1C3=O | inactive |
| O=C1c2ccccc2-c2nc3c(CN4CCCCC4)cccc3nc21 | inactive |
| CN(C)CCCO/N=C1\c2ccccc2-c2nc3c(C(=O)O)cccc3nc21 | inactive |
| O=C1c2ccccc2-c2nc3c(CN4CCCC4)cccc3nc21 | inactive |

Test system: MDA-MB-231
Assay: Antiproliferative activity against human MDA-MB-231 cells after 72 hrs by XTT assay
Type: functional, cell-based
Settings: MDA-MB-231, 72 h
Procedure, shortened: (§1)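 Cells kept as monolayers in DMEM with 10% FBS, penicillin, streptomycin and amphotericin at 37°C, 5% CO2. Seeded at 5 x 10³ cells/well and exposed to compound for 72 h in medium with 10% FBS. XTT plus electron-coupling reagent added, 4 h at 37°C, absorbance read at 492 nm. Percent of control growth uses mean absorbance (n = 3). The 50% value is taken from the linear portion of the curve.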

| Structure (SMILES) | IC50 [µM] |
| --- | --- |
| O=C1c2ccccc2-c2nc3c(CN4CCC(N5CCCCC5)CC4)cccc3nc21 | > 10 |
| O=C1c2ccccc2-c2nc3c(C(=O)O)cccc3nc21 | > 10 |
| O/N=C1\c2ccccc2-c2nc3ccccc3nc21 | > 10 |
| CC[C@@]1(O)C(=O)OCc2c1cc1n(c2=O)Cc2cc3c(CN(C)C)c(O)ccc3nc2-1 [TOPOTECAN] | < 0.1 |
| O=C1c2ccccc2-c2nc3c(C(=O)NCCN4CCOCC4)cccc3nc21 | > 10 |
| CN(C)Cc1cccc2nc3c(nc12)-c1ccccc1C3=O | > 10 |
| O=C1c2ccccc2-c2nc3c(CN4CCCCC4)cccc3nc21 | > 10 |
| CN(C)CCCO/N=C1\c2ccccc2-c2nc3c(C(=O)O)cccc3nc21 | > 10 |
| O=C1c2ccccc2-c2nc3c(CN4CCCC4)cccc3nc21 | > 10 |

Test system: not listed separately
Assay: Antiproliferative activity against human H1299 cells after 72 hrs by XTT assay
Type: functional, cell-based
Settings: NCI-H1299, 72 h
Procedure, shortened: as §1

| Structure (SMILES) | IC50 [µM] |
| --- | --- |
| O=C1c2ccccc2-c2nc3c(CN4CCC(N5CCCCC5)CC4)cccc3nc21 | > 10 |
| O=C1c2ccccc2-c2nc3c(C(=O)O)cccc3nc21 | > 10 |
| O/N=C1\c2ccccc2-c2nc3ccccc3nc21 | > 10 |
| O=C1c2ccccc2-c2nc3c(C(=O)NCCN4CCOCC4)cccc3nc21 | > 10 |
| CN(C)Cc1cccc2nc3c(nc12)-c1ccccc1C3=O | > 10 |
| O=C1c2ccccc2-c2nc3c(CN4CCCCC4)cccc3nc21 | > 10 |
| CN(C)CCCO/N=C1\c2ccccc2-c2nc3c(C(=O)O)cccc3nc21 | > 10 |
| O=C1c2ccccc2-c2nc3c(CN4CCCC4)cccc3nc21 | > 10 |

Test system: not listed separately
Assay: Antiproliferative activity against human PC3 cells after 72 hrs by XTT assay
Type: functional, cell-based
Settings: PC-3, 72 h
Procedure, shortened: as §1

| Structure (SMILES) | IC50 [µM] |
| --- | --- |
| O=C1c2ccccc2-c2nc3c(CN4CCC(N5CCCCC5)CC4)cccc3nc21 | > 10 |
| O=C1c2ccccc2-c2nc3c(C(=O)O)cccc3nc21 | > 10 |
| O/N=C1\c2ccccc2-c2nc3ccccc3nc21 | > 10 |
| CC[C@@]1(O)C(=O)OCc2c1cc1n(c2=O)Cc2cc3c(CN(C)C)c(O)ccc3nc2-1 [TOPOTECAN] | 9.35 |
| O=C1c2ccccc2-c2nc3c(C(=O)NCCN4CCOCC4)cccc3nc21 | > 10 |
| CN(C)Cc1cccc2nc3c(nc12)-c1ccccc1C3=O | > 10 |
| O=C1c2ccccc2-c2nc3c(CN4CCCCC4)cccc3nc21 | > 10 |
| CN(C)CCCO/N=C1\c2ccccc2-c2nc3c(C(=O)O)cccc3nc21 | > 10 |
| O=C1c2ccccc2-c2nc3c(CN4CCCC4)cccc3nc21 | > 10 |

Test system: not listed separately
Assay: Antiproliferative activity against human HuH7 cells after 72 hrs by XTT assay
Type: functional, cell-based
Settings: Huh-7, 72 h
Procedure, shortened: as §1

| Structure (SMILES) | IC50 [µM] |
| --- | --- |
| O=C1c2ccccc2-c2nc3c(CN4CCC(N5CCCCC5)CC4)cccc3nc21 | > 10 |
| O=C1c2ccccc2-c2nc3c(C(=O)O)cccc3nc21 | > 10 |
| O/N=C1\c2ccccc2-c2nc3ccccc3nc21 | > 10 |
| O=C1c2ccccc2-c2nc3c(C(=O)NCCN4CCOCC4)cccc3nc21 | > 10 |
| CN(C)Cc1cccc2nc3c(nc12)-c1ccccc1C3=O | > 10 |
| O=C1c2ccccc2-c2nc3c(CN4CCCCC4)cccc3nc21 | > 10 |
| CN(C)CCCO/N=C1\c2ccccc2-c2nc3c(C(=O)O)cccc3nc21 | > 10 |
| O=C1c2ccccc2-c2nc3c(CN4CCCC4)cccc3nc21 | 6.98 |

Test system: MRC5
Assay: Antiproliferative activity against human MRC5 cells after 72 hrs by XTT assay
Type: cell-based
Settings: MRC5, 72 h
Procedure, shortened: as §1

| Structure (SMILES) | IC50 [µM] |
| --- | --- |
| O=C1c2ccccc2-c2nc3c(CN4CCC(N5CCCCC5)CC4)cccc3nc21 | 89.7 |
| O=C1c2ccccc2-c2nc3c(C(=O)O)cccc3nc21 | 71.2 |
| O/N=C1\c2ccccc2-c2nc3ccccc3nc21 | 51.1 |
| CC[C@@]1(O)C(=O)OCc2c1cc1n(c2=O)Cc2cc3c(CN(C)C)c(O)ccc3nc2-1 [TOPOTECAN] | 4.25 |
| O=C1c2ccccc2-c2nc3c(C(=O)NCCN4CCOCC4)cccc3nc21 | 88.6 |
| CN(C)Cc1cccc2nc3c(nc12)-c1ccccc1C3=O | 77.8 |
| O=C1c2ccccc2-c2nc3c(CN4CCCCC4)cccc3nc21 | 25.9 |
| CN(C)CCCO/N=C1\c2ccccc2-c2nc3c(C(=O)O)cccc3nc21 | 15.1 |
| O=C1c2ccccc2-c2nc3c(CN4CCCC4)cccc3nc21 | 9.8 |

Test system: MRC5
Assay: Selectivity index, ratio of IC50 for human MRC5 cells to IC50 for human MDA-MB-231 cells
Type: functional
Settings: not given

| Structure (SMILES) | Ratio IC50 |
| --- | --- |
| CC[C@@]1(O)C(=O)OCc2c1cc1n(c2=O)Cc2cc3c(CN(C)C)c(O)ccc3nc2-1 [TOPOTECAN] | >42.5 |

Test system: not listed separately
Assay: Selectivity index, ratio of IC50 for human MRC5 cells to IC50 for human H1299 cells
Type: functional
Settings: not given

| Structure (SMILES) | Ratio IC50 |
| --- | --- |
| CC[C@@]1(O)C(=O)OCc2c1cc1n(c2=O)Cc2cc3c(CN(C)C)c(O)ccc3nc2-1 [TOPOTECAN] | 0.71 |

Test system: MRC5
Assay: Selectivity index, ratio of IC50 for human MRC5 cells to IC50 for human PC3 cells
Type: functional
Settings: not given

| Structure (SMILES) | Ratio IC50 |
| --- | --- |
| CC[C@@]1(O)C(=O)OCc2c1cc1n(c2=O)Cc2cc3c(CN(C)C)c(O)ccc3nc2-1 [TOPOTECAN] | 0.45 |

Test system: Huh-7
Assay: Selectivity index, ratio of IC50 for human MRC5 cells to IC50 for human HuH7 cells
Type: functional
Settings: not given

| Structure (SMILES) | Ratio IC50 |
| --- | --- |
| CC[C@@]1(O)C(=O)OCc2c1cc1n(c2=O)Cc2cc3c(CN(C)C)c(O)ccc3nc2-1 [TOPOTECAN] | 0.49 |
| O=C1c2ccccc2-c2nc3c(CN4CCCC4)cccc3nc21 | 1.4 |

Target: T1, DNA topoisomerase 1 (Homo sapiens) (UniProt P11387)
T1 sequence (whole entry): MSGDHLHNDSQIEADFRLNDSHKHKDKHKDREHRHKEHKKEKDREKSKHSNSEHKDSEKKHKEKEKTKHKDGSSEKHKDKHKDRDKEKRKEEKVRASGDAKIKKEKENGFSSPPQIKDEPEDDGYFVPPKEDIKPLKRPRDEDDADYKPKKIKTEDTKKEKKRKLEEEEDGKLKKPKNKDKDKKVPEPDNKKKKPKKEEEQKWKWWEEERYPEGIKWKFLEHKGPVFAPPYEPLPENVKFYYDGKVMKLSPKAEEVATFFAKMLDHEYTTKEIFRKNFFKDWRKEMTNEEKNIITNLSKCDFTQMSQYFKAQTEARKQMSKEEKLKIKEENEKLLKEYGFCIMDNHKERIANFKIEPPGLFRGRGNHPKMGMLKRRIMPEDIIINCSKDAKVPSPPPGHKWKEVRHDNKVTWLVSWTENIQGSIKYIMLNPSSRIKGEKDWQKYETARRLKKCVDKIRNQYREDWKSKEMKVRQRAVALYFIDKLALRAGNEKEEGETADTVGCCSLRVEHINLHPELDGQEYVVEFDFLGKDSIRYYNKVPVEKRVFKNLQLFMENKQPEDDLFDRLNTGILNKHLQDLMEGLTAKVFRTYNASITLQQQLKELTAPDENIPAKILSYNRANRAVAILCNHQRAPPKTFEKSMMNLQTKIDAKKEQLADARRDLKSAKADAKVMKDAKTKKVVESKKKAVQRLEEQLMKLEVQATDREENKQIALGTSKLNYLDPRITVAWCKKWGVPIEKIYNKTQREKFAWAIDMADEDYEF
Assay: Inhibition of human DNA topoisomerase 1-mediated relaxation of supercoiled pBR322 DNA at 100 uM after 30 mins by ethidium bromide staining based agarose gel electrophoresis
Settings: not given
Procedure, shortened: (§2)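 Human topo I or topo II (2 units) was reacted with 0.2 μg supercoiled pBR322 in 20 μl Tris-HCl pH 7.5 containing KCl, DTT, EDTA, MgCl2 and BSA, with DMSO held at 0.5%, for 30 min at 37°C. The reaction was stopped with SDS. Samples were run on 1% agarose in Tris-acetate/EDTA at 1.5 V/cm for 2-3 h and stained with ethidium bromide. Relaxation was quantified by densitometry of the supercoiled band area.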

| Structure (SMILES) | topoisomerase 1 inhibition (active/inactive) |
| --- | --- |
| O=C1c2ccccc2-c2nc3c(CN4CCC(N5CCCCC5)CC4)cccc3nc21 | inactive |
| O/N=C1\c2ccccc2-c2nc3ccccc3nc21 | inactive |
| O=C1c2ccccc2-c2nc3c(C(=O)NCCN4CCOCC4)cccc3nc21 | inactive |
| CN(C)Cc1cccc2nc3c(nc12)-c1ccccc1C3=O | Active |
| O=C1c2ccccc2-c2nc3c(CN4CCCCC4)cccc3nc21 | Active |
| CN(C)CCCO/N=C1\c2ccccc2-c2nc3c(C(=O)O)cccc3nc21 | inactive |
| COc1ccc2c(c1)/C(=N\OCCN1CCCC1)c1c-2c(O)nc2ccccc12 | Active |
| O=C1c2ccccc2-c2nc3c(CN4CCCC4)cccc3nc21 | Active |

Target: T1, DNA topoisomerase 1 (Homo sapiens)
Assay: Inhibition of human DNA topoisomerase 1-mediated relaxation of supercoiled pBR322 DNA at 10 uM after 30 mins by ethidium bromide staining based agarose gel electrophoresis
Settings: not given
Procedure, shortened: as §2

| Structure (SMILES) | inhibition |
| --- | --- |
| CN(C)Cc1cccc2nc3c(nc12)-c1ccccc1C3=O | inactive |
| O=C1c2ccccc2-c2nc3c(CN4CCCCC4)cccc3nc21 | inactive |
| COc1ccc2c(c1)/C(=N\OCCN1CCCC1)c1c-2c(O)nc2ccccc12 | Active |
| O=C1c2ccccc2-c2nc3c(CN4CCCC4)cccc3nc21 | inactive |

Target: DNA topoisomerase 2-alpha (Homo sapiens) (UniProt P11388)
Assay: Inhibition of human DNA topoisomerase 2-mediated relaxation of supercoiled pBR322 DNA at 100 uM after 30 mins by ethidium bromide staining based agarose gel electrophoresis
Settings: not given
Procedure, shortened: as §2

DNA topoisomerase 2-alpha (Homo sapiens), sequence (P11388 whole entry): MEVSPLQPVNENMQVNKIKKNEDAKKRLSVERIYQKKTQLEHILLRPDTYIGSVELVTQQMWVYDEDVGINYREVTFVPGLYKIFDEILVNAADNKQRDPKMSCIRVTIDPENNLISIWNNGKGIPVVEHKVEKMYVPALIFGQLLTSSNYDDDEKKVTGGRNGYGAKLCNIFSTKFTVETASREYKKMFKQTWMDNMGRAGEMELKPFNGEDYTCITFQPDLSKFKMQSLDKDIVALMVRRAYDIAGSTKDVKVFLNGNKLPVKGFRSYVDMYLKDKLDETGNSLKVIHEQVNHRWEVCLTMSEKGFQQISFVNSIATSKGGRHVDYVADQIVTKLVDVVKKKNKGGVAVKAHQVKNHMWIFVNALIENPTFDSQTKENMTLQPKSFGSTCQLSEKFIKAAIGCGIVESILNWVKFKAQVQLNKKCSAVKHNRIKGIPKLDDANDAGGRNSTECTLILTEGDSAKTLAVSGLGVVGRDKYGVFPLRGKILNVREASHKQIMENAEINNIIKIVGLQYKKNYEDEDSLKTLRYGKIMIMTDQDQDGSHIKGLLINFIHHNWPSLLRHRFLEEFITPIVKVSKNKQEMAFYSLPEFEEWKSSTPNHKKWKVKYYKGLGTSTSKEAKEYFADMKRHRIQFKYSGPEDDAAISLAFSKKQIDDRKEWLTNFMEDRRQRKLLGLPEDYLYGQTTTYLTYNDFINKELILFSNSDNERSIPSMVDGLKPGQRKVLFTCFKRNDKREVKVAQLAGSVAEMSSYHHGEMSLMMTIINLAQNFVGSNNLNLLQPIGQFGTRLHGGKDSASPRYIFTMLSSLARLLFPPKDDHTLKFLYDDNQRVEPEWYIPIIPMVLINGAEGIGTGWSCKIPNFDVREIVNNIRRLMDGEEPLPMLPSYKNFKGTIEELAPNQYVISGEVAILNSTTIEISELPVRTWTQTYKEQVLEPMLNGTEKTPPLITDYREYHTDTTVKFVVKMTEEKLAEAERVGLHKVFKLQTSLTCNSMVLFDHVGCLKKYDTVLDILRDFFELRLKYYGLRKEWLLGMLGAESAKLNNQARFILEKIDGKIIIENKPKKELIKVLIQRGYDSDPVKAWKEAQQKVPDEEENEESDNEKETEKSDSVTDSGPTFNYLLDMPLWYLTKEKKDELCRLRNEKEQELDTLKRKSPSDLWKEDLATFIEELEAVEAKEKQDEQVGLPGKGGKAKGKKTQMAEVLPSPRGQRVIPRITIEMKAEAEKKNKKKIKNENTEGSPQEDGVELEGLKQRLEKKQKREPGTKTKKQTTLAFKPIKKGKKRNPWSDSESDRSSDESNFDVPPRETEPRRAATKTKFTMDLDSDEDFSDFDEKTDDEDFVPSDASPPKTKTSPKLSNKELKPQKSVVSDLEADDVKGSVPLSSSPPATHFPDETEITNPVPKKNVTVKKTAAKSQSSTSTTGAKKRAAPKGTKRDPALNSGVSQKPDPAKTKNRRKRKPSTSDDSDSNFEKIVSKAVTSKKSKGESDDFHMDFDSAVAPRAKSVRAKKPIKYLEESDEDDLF

| Structure (SMILES) | inhibition call (active/not active) |
| --- | --- |
| O=C1c2ccccc2-c2nc3c(CN4CCC(N5CCCCC5)CC4)cccc3nc21 | inactive |
| O/N=C1\c2ccccc2-c2nc3ccccc3nc21 | inactive |
| O=C1c2ccccc2-c2nc3c(C(=O)NCCN4CCOCC4)cccc3nc21 | inactive |
| CN(C)Cc1cccc2nc3c(nc12)-c1ccccc1C3=O | inactive |
| O=C1c2ccccc2-c2nc3c(CN4CCCCC4)cccc3nc21 | inactive |
| CN(C)CCCO/N=C1\c2ccccc2-c2nc3c(C(=O)O)cccc3nc21 | inactive |
| COc1ccc2c(c1)/C(=N\OCCN1CCCC1)c1c-2c(O)nc2ccccc12 | Active |
| O=C1c2ccccc2-c2nc3c(CN4CCCC4)cccc3nc21 | inactive |

Target: DNA topoisomerase 2-alpha (Homo sapiens) (UniProt P11388)
Assay: Inhibition of human DNA topoisomerase 2-mediated relaxation of supercoiled pBR322 DNA at 10 uM after 30 mins by ethidium bromide staining based agarose gel electrophoresis
Settings: not given
Procedure, shortened: as §2

| Structure (SMILES) | topoisomerase 2 inhibition (active/not active) |
| --- | --- |
| COc1ccc2c(c1)/C(=N\OCCN1CCCC1)c1c-2c(O)nc2ccccc12 | Active |
